GSTO1 inh – inhibitors of recombinant GSTO1, primary screen, counter-screen for RBBP9 inhibitor project, biochemical, fluorescence polarization; Glutathione S-transferase omega-1 (Homo sapiens), P78417; activity-based probe fluorescence polarization; inhibition, % at 5.96 µM; 300,000 compounds, 1.1% hits; AID 1974, 2009;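 active means inhibition above the campaign mean inhibition plus 3 SD, cut at about 35% in these data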;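 further: 0% = GSTO1-1 with DMSO and 100% = wells lacking GSTO1-1 enzyme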
PRMT1 FP inh – PRMT1 methyltransferase inhibitors, primary screen, biochemical, fluorescence polarization; AID 652257, 2013; Protein arginine N-methyltransferase 1 (Homo sapiens), Q99873; 370,000 compounds, 1.3% hits; recombinant PRMT1, activity-based probe fluorescence polarization; inhibition, % at 2.79 µM;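 active means inhibition above about 21% made by adding two undisclosed values, limit read from the data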
RBBP9 inhibitor – human RBBP9 inhibitors, primary screen, biochemical, fluorescence polarization, FP-Rh probe, HTS | recombinant RBBP9 | inhibition, % at 7.94 µM | 220,000 compounds, 0.2% hits | AID 1515, 2009;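 active means inhibition above the campaign mean of all tested compounds plus 3 SD, cut at about 14% in these data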;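 further: plate controls were DMSO wells with RBBP9 for no effect and wells lacking RBBP9 protein for full effect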
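System: RBBP9 protein / Buffer or medium: Tris/NaCl buffer pH 8.0 with 0.1% Pluronic / Probe or stimulus: Serine-hydrolase probe FP-Rh, 375 nM pre-mixing / Dosing: 7.94 µM single dose, 0.794% DMSO / Times: enzyme-compound preincubation 30 min, then probe labeling 45 min, 25 °C / Technique: fluorescence polarization (mP), excitation 525 nm, emission 598 nm / Replication: singlicate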
PAD4 FP inh – human PAD4 inhibitors, primary screen, biochemical, fluorescence polarization, 1536-well format; inhibition, % at 6.36 µM; Protein-arginine deiminase type-4 (Homo sapiens), Q9UM07; 330,000 compounds, 0.41% hits; recombinant PAD4, RCA probe fluorescence polarization;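 active means percent inhibition above a cutoff equal to the mean of all tested compounds plus 3 SD, cut at about 15% in these data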;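 further: 0% = PAD4 with RCA probe and DMSO and 100% = probe without PAD4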
SIAE primary – human SIAE inhibitors, primary screen, biochemical, fluorescence polarization, FP-Rh probe, 1536-well HTS; Sialate O-acetylesterase (Homo sapiens), Q9HAT2; 370,000 compounds, 0.69% hits; SIAE FP-Rh probe binding; inhibition, % at 9.66 µM; AID 1053197, 2014;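 active means inhibition above a cutoff: mean of compounds within the control limits plus 3 SD of those, cut at about 17% in these data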;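 further: 0% = plate median of compound wells and 100% = probe without SIAE protein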
Target sequence (Q9HAT2 whole entry, looked up): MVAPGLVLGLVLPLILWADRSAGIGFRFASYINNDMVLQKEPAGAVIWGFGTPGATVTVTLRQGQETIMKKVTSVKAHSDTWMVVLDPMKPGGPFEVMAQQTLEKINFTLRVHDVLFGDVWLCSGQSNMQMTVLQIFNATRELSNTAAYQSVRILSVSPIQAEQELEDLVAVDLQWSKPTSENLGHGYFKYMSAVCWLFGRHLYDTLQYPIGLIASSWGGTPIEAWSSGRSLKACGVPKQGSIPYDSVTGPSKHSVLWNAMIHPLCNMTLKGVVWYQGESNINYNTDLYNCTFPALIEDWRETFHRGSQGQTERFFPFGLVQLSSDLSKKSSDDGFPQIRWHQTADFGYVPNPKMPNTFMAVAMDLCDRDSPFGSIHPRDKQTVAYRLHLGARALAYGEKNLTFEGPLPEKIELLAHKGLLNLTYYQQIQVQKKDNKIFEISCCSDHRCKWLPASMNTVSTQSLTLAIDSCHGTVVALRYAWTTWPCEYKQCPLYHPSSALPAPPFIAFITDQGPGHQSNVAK
Active calls of the source: *; . = no result given; ! = not confirmed by another sample. Shown are actives, neighbours in structure and some others; about 2.7% of the full set was active somewhere.

SMILES | GSTO1 inh | PRMT1 FP inh | RBBP9 inhibitor | PAD4 FP inh | SIAE primary
O=C1c2cc(O)c(O)cc2S(=O)(=O)C1c1ccccc1 (centres undefined) | 17 | 24* | . | 1 | 2
CC(C)c1ncc(C(O)c2cccc3ccccc23)n1C (centres undefined) | 36* | -1 | -6 | 0 | -3
COc1cc(CNn2cn[nH]c2=S)cc(Br)c1OCc1ccccc1F | 5 | 24* | 0 | 0 | -1
CCOC(=O)C(N)CSC1CC(=O)N(c2ccc(C(=O)OC)cc2)C1=O (centres undefined) | 1 | 21 | -13 | -3 | -7
Cc1nc2ccc(Cc3ccc4nc(C)[nH]c4c3)cc2[nH]1 | -6 | 3 | 5 | -2 | 6
CCN(CC)c1cccc(OCC(=O)N(C)CCC#N)c1 | -27 | 2 | 7 | 45* | -46
Cc1cccc(NC(=O)CN2C(=O)/C(=C3\SC(=S)N(CC4CCCO4)C3=O)c3ccccc32)c1 (centres undefined) | 3 | . | . | -5 | .
CCCCN(C(=O)c1cc(-c2ccco2)nc2ccccc12)c1c(N)n(CCCC)c(=O)[nH]c1=O | 4 | 22* | . | -4 | 5
CCc1nnc(NC(=O)CSc2sc3c(O)cc(=O)[nH]c3c2C#N)s1 | 48* | 42* | . | -11 | -22
COC(=O)C1CN(Cc2ccc(F)cc2)CCS(=O)(=O)N1Cc1cn(Cc2ccc(F)cc2)nn1 (centres undefined) | . | 2 | . | . | 4
Cc1cc(-c2ccc(N=Nc3c(S(=O)(=O)O)cc4cc(S(=O)(=O)O)cc(N)c4c3O)c(C)c2)ccc1N=Nc1c(S(=O)(=O)O)cc2cc(S(=O)(=O)O)cc(N)c2c1O | -76 | . | . | -45 | .
O=C1C2CC=C(Cl)CC2C(=O)N1CCc1ccccc1 (centres undefined) | 16 | 24* | -3 | -2 | 6
Cc1ccc(N2NC(=O)/C(=C\c3cc4c(cc3[N+](=O)[O-])OCO4)C2=O)cc1C | 28 | 24* | -6 | -1 | 17
O=C(Oc1coc(CSc2nnc(NC(=O)c3cccs3)s2)cc1=O)c1ccccc1 | 7 | 2 | -6 | -1 | -3
CCc1nc(C)cn1S(=O)(=O)c1cc(C)c(OC)cc1C | 2 | 0 | -6 | 4 | -2
O=C(NCCCN1CCOCC1)c1coc2ccccc2c1=O | 35* | -1 | -9 | 0 | 2
CCOC(=O)N1CCN(C(=O)c2ccc3c(SCC(=O)O)c4c(nc3c2)CCCC4)CC1 | 2 | . | -5 | 1 | .
Cc1cc(Nc2ccc(Cl)c(C(F)(F)F)c2)cc(=O)n1-c1ccc(Cl)c(C(F)(F)F)c1 | . | 1 | . | . | -20
COc1ccc(N=C2NC(=O)/C(=C/C=C/c3ccccc3)S2)cc1 | -6 | -2 | -6 | -2 | -2
O=C(NCc1ccco1)C(Cc1ccccc1)N1C(=O)c2ccccc2C1=O (centres undefined) | 5 | 3 | -8 | -4 | -4
COC(=O)c1cccc(NC(=O)NC(=O)c2ccc(Cl)cc2)c1 | 1 | 1 | -8 | -2 | -6
NC(=O)c1ccc(SCC(=O)OCC(=O)N2CCN(C(=O)c3ccco3)CC2)c([N+](=O)[O-])c1 | 4 | 22* | . | 0 | 0
Nc1ccc(Br)c2c1C(=O)c1ccccc1C2=O | 10 | . | -5 | 4 | .
Cc1ccc2[nH]cc(C(=O)CCl)c2c1 | 93* | 3 | -7 | 2 | -6
O=[N+]([O-])c1cc(/C=N/n2c(-c3cccnc3)n[nH]c2=S)ccc1Cl | 51* | 17 | -4 | 7 | -5
SMILES | GSTO1 inh | PRMT1 FP inh | RBBP9 inhibitor | PAD4 FP inh | SIAE primary
COC(=O)C(NC(C)=O)(Nc1ccccn1)C(F)(F)F (centres undefined) | 8 | -6 | 1 | 1 | 2
CCCCS(=O)c1c(O)c2ccccc2[nH]c1=O (centres undefined) | 0 | 22* | -5 | 0 | 5
Cc1cc(Nc2cccc(Cl)c2)nc(NCc2ccccc2)n1 | -12 | -1 | -5 | -3 | 24*
O=C(NC1CCCC1)C(c1ccc(F)cc1)N(Cc1ccc(F)cc1)C(=O)CCl (centres undefined) | 19 | 3 | -9 | 2 | 14
Cn1c(SCC(=O)NCc2cccs2)nnc1-c1ccncc1 | 0 | 1 | 5 | 0 | -3
CC1CCC(NC(=O)c2nn(C)c3c2CSc2ccccc2-3)CC1 (centres undefined) | -4 | 22* | . | 3 | -5
CC(=O)ON=C1C=CC(=C(C#N)c2ccccc2)C=C1 | . | 24* | . | . | -29
COC(=O)[C@@]12C[C@@H](CC(=O)NCc3ccccc3)C(=O)N(Cc3ccccc3)C1=CCC(C)(C)C2 | . | 0 | . | . | -1
COc1ccc(N2CCN(C(=O)c3ccc4c(c3)NC(=O)C(CSCc3ccccc3F)N4)CC2)cc1 (centres undefined) | . | 37* | . | . | 7
COc1ccc(N=C2NC(=O)/C(=C/c3ccco3)S2)cc1 | -10 | 6 | -4 | 1 | 14
CCOC(=O)N1CCN(C(=O)CCS(=O)(=O)c2ccc(Br)s2)CC1 | 0 | -2 | -8 | -3 | 17*
Cc1ccc(C)n1Cc1ccc(C(=O)O)cc1 | 59* | . | -1 | 7 | .
CC1CCC(C(C)C)C2=C1C(C#N)(C#N)C(C#N)(C#N)C(c1ccccc1)N2 (centres undefined) | -1 | 9 | -2 | -6 | 0
CCc1nc(N2CCN(C(C)=O)CC2)c2c3c(sc2n1)CC(C(C)(C)C)CC3 (centres undefined) | -8 | 1 | . | -4 | -4
O=C(Cc1cc(=O)[nH][nH]1)N/N=C/c1cccc(Cl)c1Cl | 35*! | -2 | -9 | -10 | 13
CN(C)CCCN(C(=O)c1ccc(S(=O)(=O)N2CCc3ccccc32)cc1)c1nc2ccc(F)cc2s1 | 0 | 23* | . | 2 | -5
CCOC(=O)C(NC(=O)Nc1ccc(F)cc1F)(Oc1ccc(F)cc1)C(F)(F)F (centres undefined) | 3 | 1 | -5 | -1 | 6
O=C1c2ccccc2C(=O)N1CSc1nnnn1-c1ccccc1 | 37* | 4 | -7 | 0 | 12
COc1ccccc1C(=O)Nc1ccc(S(=O)(=O)Nc2nccs2)cc1 | -7 | -2 | . | -2 | 0
CCCCNC(=O)CCC(=O)NNc1nc2ccccc2c2nc(-c3ccccc3)nn12 | 2 | 0 | -7 | -1 | -11
Cc1ccc(OC(=O)COc2ccccc2C)c(-n2nc3ccccc3n2)c1 | 1 | 24* | -4 | -2 | -11
NC(=S)N=Nc1c(O)cc(O)c2[nH]c(=O)ccc12 | . | 70* | . | . | 12
Cc1ccc(CC2CC(=O)N(C(Cc3ccccc3)C(=O)O)C2=O)cc1 (centres undefined) | 36* | 4 | -8 | -6 | -4
S=C1NC2(CCCCC2)NN1c1ccccc1 | 7 | 4 | -9 | 3 | 4
O=C(Nc1ccccc1)c1ccc(S(=O)(=O)NCc2ccco2)cc1 | -10 | 1 | -8 | -8 | 0
S=c1[nH]nc(-c2ccco2)n1/N=C/c1ccc(Cl)c(Cl)c1 | 7 | 22* | -11 | 0 | 0
O=C(C(=O)N1CCC(CNC(=O)C2COc3ccccc3O2)CC1)c1cccs1 (centres undefined) | . | 3 | . | . | 1
COc1ccc(CC(=O)NCc2ccc3c(c2)cc(C)n3C)cc1OC | 10 | 1 | -10 | -7 | 8
